Assay outcomes from PubChem.
This is a sample that favours compounds with a hit; in the whole collection about 2.1% have one here.
GRK2 aptamer HTS: human GRK2 inhibition via aptamer displacement; bead flow cytometry, FAM-aptamer displacement from GRK2; inhibition of aptamer binding, % at 10 µM; 0.59% of 330,000 active; P25098;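 active = inhibition of aptamer binding above 40%, roughly 3 SD of noise, on plates passing a quality check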;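 note: median bead fluorescence of bound FAM aptamer so fluorescent compounds give negative values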
Scp-1 inhibitor: blocks human Scp-1 phosphatase activity. Recombinant Scp1, phosphopeptide, malachite green phosphate absorbance. Q9GZU7. 0.88% of 340,000 active. inhibition, % at 20 µM;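 active = inhibition above about 50% at 20 µM, limit read from the data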;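 note: plate controls were DMSO wells with enzyme for no effect and wells lacking enzyme for full effect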
Target sequence (Q9GZU7 76-261 limits assumed): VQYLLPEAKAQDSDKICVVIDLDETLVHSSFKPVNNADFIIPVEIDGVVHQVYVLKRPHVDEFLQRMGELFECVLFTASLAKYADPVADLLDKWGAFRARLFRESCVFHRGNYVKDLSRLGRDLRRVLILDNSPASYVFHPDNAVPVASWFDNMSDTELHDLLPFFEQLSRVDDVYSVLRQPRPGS
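System: SCP-1 catalytic domain; Reagent: Phospho 17-mer peptide substrate; Doses: one concentration, 20 µM, with 1.0% DMSO; Incubation: 45 min room-temperature reaction, 5 min colour, 30 min stabiliser; Signal: Phosphate-binding colour reagent, absorbance read at 630 nm.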
LMPTP inh: blocks human LMPTP phosphatase. P24666. recombinant LMPTP-A, OMFP fluorogenic substrate, fluorescence intensity. inhibition, % at 20 µM. 0.22% of 360,000 active. AID 651560;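 active = compounds that cut the enzyme signal by at least half of the control window in the single-dose screen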;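 note: plate controls were DMSO wells with enzyme plus substrate for no effect and substrate without enzyme for full effect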
Target sequence (P24666 whole entry, looked up): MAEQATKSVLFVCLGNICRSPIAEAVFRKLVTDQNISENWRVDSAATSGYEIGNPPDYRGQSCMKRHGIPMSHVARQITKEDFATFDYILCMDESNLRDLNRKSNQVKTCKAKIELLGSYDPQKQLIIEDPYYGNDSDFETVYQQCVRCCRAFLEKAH
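Test system – LMPTP-A enzyme · Amount – LMPTP-A at 0.625 nM final in the reaction · Buffer or medium – Bis-Tris pH 6.0, DTT, detergent · Reagent – OMFP 400 µM · Doses – single 20 µM dose · Schedule – reaction 50 min, room temperature, dark · Detection – fluorescence intensity of OMFP turnover product · Evaluation – percent inhibition versus substrate-only and uninhibited controls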
STEP block: inhibitors of human striatal-enriched phosphatase STEP. 0.25% of 360,000 active. P54829. inhibition, % at 20 µM. AID 588621. recombinant STEP, OMFP fluorogenic substrate, fluorescence;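 active = inhibition at 20 µM, scaled per plate between control wells, above about 37%, limit read from the data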;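 note: 0% = DMSO with enzyme and substrate and 100% = substrate only without enzyme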
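System: STEP (striatal-enriched tyrosine phosphatase) enzyme, cell-free; medium: Bis-Tris pH 6.0 buffer with DTT, detergent; dosing: 20 µM, 1% DMSO; times: reaction 20 min, ambient temperature; detection: fluorescence, 480/540 nm; read-out basis: normalized % inhibition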
SUMO1 PPI mod: SUMO1-SIM interaction modulation; P63165; SUMO1 binding to a labelled peptide, TR-FRET, 1 h; inhibition, % at 20 µM; 0.33% of 360,000 active; in the data active = inhibition above about 37%
Target sequence (P63165 whole entry, looked up): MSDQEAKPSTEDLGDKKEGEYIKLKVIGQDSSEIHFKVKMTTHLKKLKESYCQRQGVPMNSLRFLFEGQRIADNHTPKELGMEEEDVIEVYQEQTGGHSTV
DNMT1 inh: DNMT1 (human) enzyme inhibition; DNMT1 molecular beacon, Hinp1I cleavage, fluorescence; inhibition (reported as % activation of signal), % at 10 µM; 0.83% of 360,000 active; in the data active = inhibition above about 50%
Numbers without * were called inactive.

O=C(Nc1ccc2oc(-c3cccnc3)nc2c1)c1ccc(Br)o1 was read as GRK2 aptamer HTS 3.0, Scp-1 inhibitor 37.0, LMPTP inh -3.4, STEP block 3.5, SUMO1 PPI mod 38.3* and DNMT1 inh -11.2.
Screening CCOc1ccc2c(ccc(/C=C/c3cc(C)c4cccnc4c3O)[n+]2C)c1 returned Scp-1 inhibitor 51.7*, LMPTP inh 75.8*, STEP block 8.8, SUMO1 PPI mod -67.5 and DNMT1 inh -20.7.
Screening O=C(O)c1cccc(S(=O)(=O)Nc2ccc([N+](=O)[O-])cc2O)c1 returned GRK2 aptamer HTS 0.0, Scp-1 inhibitor 1.9, LMPTP inh -0.8, STEP block -0.5, SUMO1 PPI mod -2.1 and DNMT1 inh -3.1.
Screening COc1cccc2oc3cc(C#Cc4ccccn4)ccc3c(=O)c12 returned GRK2 aptamer HTS 0.0 and Scp-1 inhibitor 59.4*.
CN(C)CCNC(=O)c1cccc2nc3cccc(F)c3nc12 was read as Scp-1 inhibitor -4.7, LMPTP inh 0.2, STEP block -0.1, SUMO1 PPI mod -56.3 and DNMT1 inh 55.1*.
For CC1=NN(c2ccccc2)C(=O)C1(C)C the results were GRK2 aptamer HTS 0.0, Scp-1 inhibitor -3.4, LMPTP inh -0.7, STEP block 5.1, SUMO1 PPI mod 0.2 and DNMT1 inh 0.7.
Screening O=C(OCC(=O)N1CCCC1)c1cccc(Br)c1 returned GRK2 aptamer HTS 0.0, Scp-1 inhibitor 1.8, LMPTP inh -1.6, STEP block -1.5, SUMO1 PPI mod 67.2* and DNMT1 inh 3.3.
For COc1ccc(Cn2c(=O)[nH]c3cc(C(=O)N4CCN(c5ccc(C(C)=O)cc5)CC4)ccc3c2=O)cc1 the results were GRK2 aptamer HTS 1.0, Scp-1 inhibitor -3.6, LMPTP inh 1.2, STEP block -0.2, SUMO1 PPI mod 57.0* and DNMT1 inh -1.7.
`O=C(COc1ccc2ccccc2c1Br)N1CCCCC1` gave GRK2 aptamer HTS 87.0*, Scp-1 inhibitor -4.7, LMPTP inh 0.7, STEP block -1.1, SUMO1 PPI mod -16.1 and DNMT1 inh -0.6.
Screening CCCCCCCC1CC(/C(C)=N/NC(N)=O)OC1=O (stereo not given) returned GRK2 aptamer HTS 0.0, Scp-1 inhibitor -7.8, LMPTP inh -0.3, STEP block 0.1, SUMO1 PPI mod 3.2 and DNMT1 inh -1.1.
For CCCCCCCCCCCC1=C(O)C(=O)C=C(O)C1=O the results were GRK2 aptamer HTS 2.0, Scp-1 inhibitor 33.9, LMPTP inh 71.2*, STEP block 11.8, SUMO1 PPI mod 10.9 and DNMT1 inh 30.8.
Cc1ccc(N2CCN(S(=O)(=O)c3c(C)noc3C)CC2C)cc1 (stereo not given) was read as GRK2 aptamer HTS 2.0, Scp-1 inhibitor -3.4, LMPTP inh -1.0, STEP block 0.7, SUMO1 PPI mod -1.0 and DNMT1 inh -0.8.
Screening COc1ccc(CCN2C(=O)c3ccccc3C2c2nnnn2-c2c(C)cccc2C)cc1OC (stereo not given) returned LMPTP inh -1.3 and SUMO1 PPI mod 6.0.
`O=C(CC1C[C@H](C(=O)N2CCCCC2)[C@@]2(CCc3ccccc3)c3[nH]c4ccccc4c3CCN2C1=O)NCCc1ccccn1` (stereo not given in full) gave Scp-1 inhibitor -0.1, LMPTP inh -2.2, STEP block 3.0, SUMO1 PPI mod 3.6 and DNMT1 inh -1.4.
For Cn1ncc2c(NCc3cccc(C(F)(F)F)c3)c(C(=O)O)cnc21 the results were GRK2 aptamer HTS 55.0*.
`COc1ccc(-c2csc(/C(C#N)=C\c3ccc(O)c([N+](=O)[O-])c3)n2)cc1OC` gave GRK2 aptamer HTS 1.0, Scp-1 inhibitor 32.4, LMPTP inh 1.2, STEP block 3.0, SUMO1 PPI mod 38.5* and DNMT1 inh -9.1.
O=C(O)C1CCC(=O)N1C(=O)OCc1ccccc1 (stereo not given) was read as GRK2 aptamer HTS 0.0, Scp-1 inhibitor 5.2, LMPTP inh -1.4, STEP block -1.3, SUMO1 PPI mod -3.3 and DNMT1 inh 0.4.
Screening N/C(=N\NS(=O)(=O)c1ccc(Cl)cc1)c1ccccn1 returned GRK2 aptamer HTS 41.0*, Scp-1 inhibitor -4.3, LMPTP inh -0.7, STEP block -1.2, SUMO1 PPI mod 1.2 and DNMT1 inh 0.3.
`NC(CSC(c1ccccc1)(c1ccccc1)c1ccc2c(c1)OCO2)C(=O)O` (stereo not given) gave LMPTP inh 1.7, STEP block 3.8, SUMO1 PPI mod 5.2 and DNMT1 inh 51.5*.
O=C(O)c1cccc(Cn2c(Cl)c(/C=N/NC(=O)c3cc4ccccc4cc3O)sc2=O)c1 was read as GRK2 aptamer HTS 3.0, Scp-1 inhibitor 34.4, LMPTP inh 55.1*, STEP block 4.0, SUMO1 PPI mod 12.1 and DNMT1 inh 22.8.
Screening C=CC(=O)Nc1cccc(Oc2ccnc(Nc3ccc(N4CCN(C)CC4)cc3)n2)c1 returned Scp-1 inhibitor 6.7, LMPTP inh 0.3, STEP block 4.6, SUMO1 PPI mod 2.9 and DNMT1 inh -48.3.
`COc1cccc(C=Cc2nccc3ccccc23)c1OC` gave LMPTP inh 5.1, STEP block -1.6, SUMO1 PPI mod -16.6 and DNMT1 inh -8.6.
Screening C/C=C/C=C\C(=O)Nc1cccc(C2=NOC3(C2)C[C@H](C(N)=O)N(C(=O)CC#N)C3)c1 (stereo not given in full) returned GRK2 aptamer HTS 0.0, Scp-1 inhibitor 67.1*, LMPTP inh 2.7, STEP block -0.1, SUMO1 PPI mod 71.4* and DNMT1 inh -2.1.
Screening Cc1ccc(S(=O)(=O)N2C[C@H]3C(=O)C[C@@H](c4ccccc4)N(S(=O)(=O)c4ccccc4)[C@H]3C[C@H]2c2ccccc2)cc1 returned LMPTP inh 1.3, STEP block 7.6, SUMO1 PPI mod 5.0 and DNMT1 inh -5.8.
For O=S1(=O)N[C@H](Cc2ccccc2)COc2cccc(N3CCSCC3)c21 the results were LMPTP inh 1.3 and SUMO1 PPI mod -0.7.
O=c1n2c(c(O)n1C1CCCCC1)C(c1ccccc1)=Nc1ccccc1C2 was read as LMPTP inh 1.3, STEP block -0.3, SUMO1 PPI mod -2.1 and DNMT1 inh -1.2.
`CCn1c(SCC(=O)Nc2ccc3c(c2)c2ccccc2n3CC)nnc1-c1ccco1` gave GRK2 aptamer HTS 0.0, Scp-1 inhibitor 74.0*, LMPTP inh 15.2, STEP block 0.2, SUMO1 PPI mod 25.6 and DNMT1 inh 95.8*.
Screening O=C(O)c1c2c(nc3ccc(S(=O)(=O)N4CCC(C(=O)NC5CCCCCC5)CC4)cc13)CCCC2 returned GRK2 aptamer HTS 1.0, Scp-1 inhibitor 31.8, LMPTP inh 0.9, STEP block 0.6, SUMO1 PPI mod 41.7* and DNMT1 inh 2.6.
